Test results taken from ChEMBL document CHEMBL4673184, “Synthesis and biological evaluation of S-lipidated lipopeptides of a connexin 43 channel inhibitory peptide” (RSC Med Chem, 2020).
Active and inactive are the calls of the source. The rule behind the calls is not given here. Where a SMILES comes first, the peptide text is derived from it. The star is where a group is joined. Ethyl(2-stearoyloxy) = CCCCCCCCCCCCCCCCCC(=O)OCC*; Ethyl(2-palmitoyloxy) = CCCCCCCCCCCCCCCC(=O)OCC*; CH2CH2OBz(4-tBu) = CC(C)(C)c1ccc(C(=O)OCC*)cc1; Ethyl(2-decanoyloxy) = CCCCCCCCCC(=O)OCC*; Ethyl(2-butanoyloxy) = CCCC(=O)OCC*; Ethyl(2-OPiv) = CC(C)(C)C(=O)OCC*

Target: Gap junction alpha-1 protein (Homo sapiens) (UniProt P17302)
Sequence (P17302 whole entry): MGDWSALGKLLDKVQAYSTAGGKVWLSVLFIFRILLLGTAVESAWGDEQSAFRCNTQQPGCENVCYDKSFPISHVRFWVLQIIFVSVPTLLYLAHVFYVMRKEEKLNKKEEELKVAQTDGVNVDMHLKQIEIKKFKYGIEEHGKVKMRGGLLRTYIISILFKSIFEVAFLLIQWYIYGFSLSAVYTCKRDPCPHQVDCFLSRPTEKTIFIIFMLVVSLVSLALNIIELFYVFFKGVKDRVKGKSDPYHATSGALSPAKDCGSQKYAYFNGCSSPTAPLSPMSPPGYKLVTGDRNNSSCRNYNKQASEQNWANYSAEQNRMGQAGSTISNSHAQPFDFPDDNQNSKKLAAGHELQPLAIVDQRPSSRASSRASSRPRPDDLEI
Experiment: Inhibition of Cx43 in hypoxic-acidic ion-shifted ringers solution-induced human cerebral microvascular endothelial cell model of ischaemic injury assessed as ATP release at 10 uM measured after 2 hrs by luciferin-luciferase based luminescence assay relative to control
Set-up: scale not given: the % may be the effect or the level left
Method in brief: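 hCMVEC (passages 8-17) seeded at 2 x 10^6/well on collagen-I (1 µg/cm²) and grown 48 h to a confluent monolayer. Washed in NR, then exposed 2 h in HAIR (pH 6.6, N₂-bubbled, low Ca²⁺, K-gluconate/NMDG) containing peptide at 10 µM. Supernatant diluted 1:10 in firefly luciferase mix and read at 560 nm against an ATP standard (0-50 nM). Expressed as % of HAIR-only, mean of n=3.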

Compound	Activity
CC1(C)[C@@H](OC(=O)CCC(=O)O)CC[C@]2(C)[C@H]3C(=O)C=C4[C@@H]5C[C@@](C)(C(=O)O)CC[C@]5(C)CC[C@@]4(C)[C@]3(C)CC[C@@H]12	23.3%
CC(C)C[C@H](NC(=O)[C@H](Cc1ccccc1)NC(=O)[C@H](CS)NC(=O)[C@H](CC(=O)O)NC(=O)[C@@H](N)CSCCOC(=O)c1ccc(C(C)(C)C)cc1)C(=O)N[C@@H](CO)C(=O)N[C@@H](CCCNC(=N)N)C(=O)N1CCC[C@H]1C(=O)N[C@H](C(=O)N[C@@H](CCC(=O)O)C(=O)N[C@@H](CCCCN)C(=O)N[C@H](C(=O)O)[C@@H](C)O)[C@@H](C)O (H-C(CH2CH2OBz(4-tBu))DCFLSRPTEKT-OH)	inactive
CC(C)C[C@H](NC(=O)[C@H](Cc1ccccc1)NC(=O)[C@H](CS)NC(=O)[C@H](CC(=O)O)NC(=O)[C@@H](N)CSCCOC(=O)C(C)(C)C)C(=O)N[C@@H](CO)C(=O)N[C@@H](CCCNC(=N)N)C(=O)N1CCC[C@H]1C(=O)N[C@H](C(=O)N[C@@H](CCC(=O)O)C(=O)N[C@@H](CCCCN)C(=O)N[C@H](C(=O)O)[C@@H](C)O)[C@@H](C)O (H-C(Ethyl(2-OPiv))DCFLSRPTEKT-OH)	inactive
CCCC(=O)OCCSC[C@H](N)C(=O)N[C@@H](CC(=O)O)C(=O)N[C@@H](CS)C(=O)N[C@@H](Cc1ccccc1)C(=O)N[C@@H](CC(C)C)C(=O)N[C@@H](CO)C(=O)N[C@@H](CCCNC(=N)N)C(=O)N1CCC[C@H]1C(=O)N[C@H](C(=O)N[C@@H](CCC(=O)O)C(=O)N[C@@H](CCCCN)C(=O)N[C@H](C(=O)O)[C@@H](C)O)[C@@H](C)O (H-C(Ethyl(2-butanoyloxy))DCFLSRPTEKT-OH)	inactive
CCCCCCCCCC(=O)OCCSC[C@H](N)C(=O)N[C@@H](CC(=O)O)C(=O)N[C@@H](CS)C(=O)N[C@@H](Cc1ccccc1)C(=O)N[C@@H](CC(C)C)C(=O)N[C@@H](CO)C(=O)N[C@@H](CCCNC(=N)N)C(=O)N1CCC[C@H]1C(=O)N[C@H](C(=O)N[C@@H](CCC(=O)O)C(=O)N[C@@H](CCCCN)C(=O)N[C@H](C(=O)O)[C@@H](C)O)[C@@H](C)O (H-C(Ethyl(2-decanoyloxy))DCFLSRPTEKT-OH)	inactive
CCCCCCCCCCCCCCCC(=O)OCCSC[C@H](N)C(=O)N[C@@H](CC(=O)O)C(=O)N[C@@H](CS)C(=O)N[C@@H](Cc1ccccc1)C(=O)N[C@@H](CC(C)C)C(=O)N[C@@H](CO)C(=O)N[C@@H](CCCNC(=N)N)C(=O)N1CCC[C@H]1C(=O)N[C@H](C(=O)N[C@@H](CCC(=O)O)C(=O)N[C@@H](CCCCN)C(=O)N[C@H](C(=O)O)[C@@H](C)O)[C@@H](C)O (H-C(Ethyl(2-palmitoyloxy))DCFLSRPTEKT-OH)	inactive
CCCCCCCCCCCCCCCCCC(=O)OCCSC[C@H](N)C(=O)N[C@@H](CC(=O)O)C(=O)N[C@@H](CS)C(=O)N[C@@H](Cc1ccccc1)C(=O)N[C@@H](CC(C)C)C(=O)N[C@@H](CO)C(=O)N[C@@H](CCCNC(=N)N)C(=O)N1CCC[C@H]1C(=O)N[C@H](C(=O)N[C@@H](CCC(=O)O)C(=O)N[C@@H](CCCCN)C(=O)N[C@H](C(=O)O)[C@@H](C)O)[C@@H](C)O (H-C(Ethyl(2-stearoyloxy))DCFLSRPTEKT-OH)	inactive
CC(C)C[C@H](NC(=O)[C@H](CSCCOC(=O)c1ccc(C(C)(C)C)cc1)NC(=O)[C@H](CS)NC(=O)[C@H](CC(=O)O)NC(=O)[C@@H](N)C(C)C)C(=O)N[C@@H](CO)C(=O)N[C@@H](CCCNC(=N)N)C(=O)N1CCC[C@H]1C(=O)N[C@H](C(=O)N[C@@H](CCC(=O)O)C(=O)N[C@@H](CCCCN)C(=O)N[C@H](C(=O)O)[C@@H](C)O)[C@@H](C)O (H-VDCC(CH2CH2OBz(4-tBu))LSRPTEKT-OH)	inactive
CC(C)C[C@H](NC(=O)[C@H](CSCCOC(=O)C(C)(C)C)NC(=O)[C@H](CS)NC(=O)[C@H](CC(=O)O)NC(=O)[C@@H](N)C(C)C)C(=O)N[C@@H](CO)C(=O)N[C@@H](CCCNC(=N)N)C(=O)N1CCC[C@H]1C(=O)N[C@H](C(=O)N[C@@H](CCC(=O)O)C(=O)N[C@@H](CCCCN)C(=O)N[C@H](C(=O)O)[C@@H](C)O)[C@@H](C)O (H-VDCC(Ethyl(2-OPiv))LSRPTEKT-OH)	23.4%
CCCC(=O)OCCSC[C@H](NC(=O)[C@H](CS)NC(=O)[C@H](CC(=O)O)NC(=O)[C@@H](N)C(C)C)C(=O)N[C@@H](CC(C)C)C(=O)N[C@@H](CO)C(=O)N[C@@H](CCCNC(=N)N)C(=O)N1CCC[C@H]1C(=O)N[C@H](C(=O)N[C@@H](CCC(=O)O)C(=O)N[C@@H](CCCCN)C(=O)N[C@H](C(=O)O)[C@@H](C)O)[C@@H](C)O (H-VDCC(Ethyl(2-butanoyloxy))LSRPTEKT-OH)	inactive
CCCCCCCCCC(=O)OCCSC[C@H](NC(=O)[C@H](CS)NC(=O)[C@H](CC(=O)O)NC(=O)[C@@H](N)C(C)C)C(=O)N[C@@H](CC(C)C)C(=O)N[C@@H](CO)C(=O)N[C@@H](CCCNC(=N)N)C(=O)N1CCC[C@H]1C(=O)N[C@H](C(=O)N[C@@H](CCC(=O)O)C(=O)N[C@@H](CCCCN)C(=O)N[C@H](C(=O)O)[C@@H](C)O)[C@@H](C)O (H-VDCC(Ethyl(2-decanoyloxy))LSRPTEKT-OH)	inactive
CCCCCCCCCCCCCCCC(=O)OCCSC[C@H](NC(=O)[C@H](CS)NC(=O)[C@H](CC(=O)O)NC(=O)[C@@H](N)C(C)C)C(=O)N[C@@H](CC(C)C)C(=O)N[C@@H](CO)C(=O)N[C@@H](CCCNC(=N)N)C(=O)N1CCC[C@H]1C(=O)N[C@H](C(=O)N[C@@H](CCC(=O)O)C(=O)N[C@@H](CCCCN)C(=O)N[C@H](C(=O)O)[C@@H](C)O)[C@@H](C)O (H-VDCC(Ethyl(2-palmitoyloxy))LSRPTEKT-OH)	inactive
CCCCCCCCCCCCCCCCCC(=O)OCCSC[C@H](NC(=O)[C@H](CS)NC(=O)[C@H](CC(=O)O)NC(=O)[C@@H](N)C(C)C)C(=O)N[C@@H](CC(C)C)C(=O)N[C@@H](CO)C(=O)N[C@@H](CCCNC(=N)N)C(=O)N1CCC[C@H]1C(=O)N[C@H](C(=O)N[C@@H](CCC(=O)O)C(=O)N[C@@H](CCCCN)C(=O)N[C@H](C(=O)O)[C@@H](C)O)[C@@H](C)O (H-VDCC(Ethyl(2-stearoyloxy))LSRPTEKT-OH)	inactive
CC(C)C[C@H](NC(=O)[C@H](Cc1ccccc1)NC(=O)[C@H](CS)NC(=O)[C@H](CC(=O)O)NC(=O)[C@@H](N)C(C)C)C(=O)N[C@@H](CSCCOC(=O)c1ccc(C(C)(C)C)cc1)C(=O)N[C@@H](CCCNC(=N)N)C(=O)N1CCC[C@H]1C(=O)N[C@H](C(=O)N[C@@H](CCC(=O)O)C(=O)N[C@@H](CCCCN)C(=O)N[C@H](C(=O)O)[C@@H](C)O)[C@@H](C)O (H-VDCFLC(CH2CH2OBz(4-tBu))RPTEKT-OH)	inactive
CC(C)C[C@H](NC(=O)[C@H](Cc1ccccc1)NC(=O)[C@H](CS)NC(=O)[C@H](CC(=O)O)NC(=O)[C@@H](N)C(C)C)C(=O)N[C@@H](CSCCOC(=O)C(C)(C)C)C(=O)N[C@@H](CCCNC(=N)N)C(=O)N1CCC[C@H]1C(=O)N[C@H](C(=O)N[C@@H](CCC(=O)O)C(=O)N[C@@H](CCCCN)C(=O)N[C@H](C(=O)O)[C@@H](C)O)[C@@H](C)O (H-VDCFLC(Ethyl(2-OPiv))RPTEKT-OH)	inactive
CCCC(=O)OCCSC[C@H](NC(=O)[C@H](CC(C)C)NC(=O)[C@H](Cc1ccccc1)NC(=O)[C@H](CS)NC(=O)[C@H](CC(=O)O)NC(=O)[C@@H](N)C(C)C)C(=O)N[C@@H](CCCNC(=N)N)C(=O)N1CCC[C@H]1C(=O)N[C@H](C(=O)N[C@@H](CCC(=O)O)C(=O)N[C@@H](CCCCN)C(=O)N[C@H](C(=O)O)[C@@H](C)O)[C@@H](C)O (H-VDCFLC(Ethyl(2-butanoyloxy))RPTEKT-OH)	inactive
CCCCCCCCCC(=O)OCCSC[C@H](NC(=O)[C@H](CC(C)C)NC(=O)[C@H](Cc1ccccc1)NC(=O)[C@H](CS)NC(=O)[C@H](CC(=O)O)NC(=O)[C@@H](N)C(C)C)C(=O)N[C@@H](CCCNC(=N)N)C(=O)N1CCC[C@H]1C(=O)N[C@H](C(=O)N[C@@H](CCC(=O)O)C(=O)N[C@@H](CCCCN)C(=O)N[C@H](C(=O)O)[C@@H](C)O)[C@@H](C)O (H-VDCFLC(Ethyl(2-decanoyloxy))RPTEKT-OH)	inactive
CCCCCCCCCCCCCCCC(=O)OCCSC[C@H](NC(=O)[C@H](CC(C)C)NC(=O)[C@H](Cc1ccccc1)NC(=O)[C@H](CS)NC(=O)[C@H](CC(=O)O)NC(=O)[C@@H](N)C(C)C)C(=O)N[C@@H](CCCNC(=N)N)C(=O)N1CCC[C@H]1C(=O)N[C@H](C(=O)N[C@@H](CCC(=O)O)C(=O)N[C@@H](CCCCN)C(=O)N[C@H](C(=O)O)[C@@H](C)O)[C@@H](C)O (H-VDCFLC(Ethyl(2-palmitoyloxy))RPTEKT-OH)	inactive
CCCCCCCCCCCCCCCCCC(=O)OCCSC[C@H](NC(=O)[C@H](CC(C)C)NC(=O)[C@H](Cc1ccccc1)NC(=O)[C@H](CS)NC(=O)[C@H](CC(=O)O)NC(=O)[C@@H](N)C(C)C)C(=O)N[C@@H](CCCNC(=N)N)C(=O)N1CCC[C@H]1C(=O)N[C@H](C(=O)N[C@@H](CCC(=O)O)C(=O)N[C@@H](CCCCN)C(=O)N[C@H](C(=O)O)[C@@H](C)O)[C@@H](C)O (H-VDCFLC(Ethyl(2-stearoyloxy))RPTEKT-OH)	inactive
CC(C)C[C@H](NC(=O)[C@H](Cc1ccccc1)NC(=O)[C@H](CS)NC(=O)[C@H](CC(=O)O)NC(=O)[C@@H](N)C(C)C)C(=O)N[C@@H](CO)C(=O)N[C@@H](CCCNC(=N)N)C(=O)N1CCC[C@H]1C(=O)N[C@@H](CSCCOC(=O)c1ccc(C(C)(C)C)cc1)C(=O)N[C@@H](CCC(=O)O)C(=O)N[C@@H](CCCCN)C(=O)N[C@H](C(=O)O)[C@@H](C)O (H-VDCFLSRPC(CH2CH2OBz(4-tBu))EKT-OH)	inactive
CC(C)C[C@H](NC(=O)[C@H](Cc1ccccc1)NC(=O)[C@H](CS)NC(=O)[C@H](CC(=O)O)NC(=O)[C@@H](N)C(C)C)C(=O)N[C@@H](CO)C(=O)N[C@@H](CCCNC(=N)N)C(=O)N1CCC[C@H]1C(=O)N[C@@H](CSCCOC(=O)C(C)(C)C)C(=O)N[C@@H](CCC(=O)O)C(=O)N[C@@H](CCCCN)C(=O)N[C@H](C(=O)O)[C@@H](C)O (H-VDCFLSRPC(Ethyl(2-OPiv))EKT-OH)	inactive
